Data on eleven compounds can be found in ChEMBL document CHEMBL5120935, “Synthesis, Anti-Plasmodial Activities, and Mechanistic Insights of 4-Aminoquinoline-Triazolopyrimidine Hybrids” (ACS Med Chem Lett, 2022).

Broadly, the pIC50 is the IC50 on a negative log10 scale, so that one unit is a factor of ten.

pIC50: −log10 of the molar value.

A short description of series [1]: Selectivity index, ratio of IC50 for cytotoxicity against African green monkey Vero cells to IC50 for antiplasmodial activity against CQ-susceptible Plasmodium falciparum 3D7 infected in A+ human blood assessed as reduction in parasite growth measured after 72 hrs by HRP2 ELISA. It is filed as toxicity, cell-based. Particulars: read-out: Selectivity Index. An outline of the steps: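 Selectivity index calculated as the IC50 for cytotoxicity on Vero cells divided by the antiplasmodial IC50 against the 3D7 strain.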

In series [2] the test system is Plasmodium falciparum. In words: Antiplasmodial activity against CQ-susceptible Plasmodium falciparum 3D7 infected in A+ human blood assessed as reduction in parasite growth measured after 72 hrs by HRP2 ELISA. It is filed as functional, organism-based. Particulars: 3D7, Blood. An outline of the steps:
(§1)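 IC50s against P. falciparum chloroquine-susceptible 3D7 and chloroquine-resistant W2 strains, each tested separately. Values are the mean and standard deviation of 6 to 9 independent experiments.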
(In an ELISA, binding on a coated surface is turned into a signal by an enzyme label.)

Series [3] has as its system Plasmodium falciparum. In words: Antiplasmodial activity against CQ-resistance Plasmodium falciparum W2 infected in A+ human blood assessed as reduction in parasite growth measured after 72 hrs by HRP2 ELISA. Format: functional, organism-based. An outline of the steps:
as §1

A short description of series [4]: Cytotoxicity against African green monkey Vero cells. Particulars: African green monkey (Chlorocebus sabaeus). It is filed as toxicity, cell-based.
Series [5] is described as follows: Selectivity index, ratio of IC50 for cytotoxicity against African green monkey Vero cells to IC50 for antiplasmodial activity against CQ-resistance Plasmodium falciparum W2 infected in A+ human blood assessed as reduction in parasite growth measured after 72 hrs by HRP2 ELISA. Format: toxicity, cell-based. The following applies: read-out: Selectivity Index. The method, boiled down:
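Selectivity index calculated as the IC50 for cytotoxicity on Vero cells divided by the antiplasmodial IC50 against the W2 strain.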

Series [6] can be described thus: Resistance index, ratio of IC50 for antiplasmodial activity against CQ-resistance Plasmodium falciparum W2 infected in A+ human blood to IC50 for antiplasmodial activity against CQ-susceptible Plasmodium falciparum 3D7 infected in A+ human blood. It is filed as functional. The method, boiled down:
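Resistance index calculated as IC50 against W2 divided by IC50 against 3D7, using the in vitro antiplasmodial IC50s measured for each strain.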

Take `Cc1cc(NCCCCCCCCNc2ccnc3cc(Cl)ccc23)n2ncnc2n1`: the selectivity ratio at 72 h in series [1] came out at 2060; in series [5] it was 1750. Besides, the values for the pIC50 (with Plasmodium falciparum [2]; in the series on Plasmodium falciparum [3]; in series [4]) were 6.77, 6.70 and 3.45, respectively. The “Ratio IC50” value in series [6] was determined as 1.18.
Consider `Cc1cc(NCCCNc2ccnc3cc(Cl)ccc23)n2ncnc2n1`, for which the selectivity ratio at 72 h was determined as 291 in series [1] and 369 in series [5]. The pIC50 in the series with Plasmodium falciparum [2] is 6.21; in the series with Plasmodium falciparum [3] it was 6.31; in series [4], 3.74. Further, the “Ratio IC50” value in series [6] is listed as 0.79.
Take `Cc1cc(NCCCNc2cc(C)nc3ncnn23)n2ncnc2n1`: the pIC50 with Plasmodium falciparum [2] was 4.33; in the series on Plasmodium falciparum [3] it was 4.31. The “Ratio IC50” value in series [6] was found to be 1.03.
Turning to `Cc1cc(NCCCCNc2cc(C)nc3ncnn23)n2ncnc2n1`, the pIC50 in the series with Plasmodium falciparum [2] was 4.90; in the series on Plasmodium falciparum [3] it was 4.93. The “Ratio IC50” value in series [6] is given as 0.94.
For the compound `Cc1cc(NCCCCCCCCNc2cc(C)nc3ncnn23)n2ncnc2n1`, the pIC50 is 4.34 in the series with Plasmodium falciparum [2] and 4.31 in the series with Plasmodium falciparum [3]. For the same compound, the “Ratio IC50” value in series [6] stood at 1.08.
For `Cc1cc(NCCNc2ccnc3cc(Cl)ccc23)n2ncnc2n1` the same measures were 5.05, 4.97 and 1.2.
As for `Cc1cc(N2CCN(c3ccnc4cc(Cl)ccc34)CC2)n2ncnc2n1`, the figures for the negative logarithm of the IC50 (pIC50) in the series on Plasmodium falciparum [2] and with Plasmodium falciparum [3] were 4.90 and 4.89, respectively. Moreover, the “Ratio IC50” value in series [6] is recorded as 1.02.
In the case of `Cc1cc(NCCCCNc2ccnc3cc(Cl)ccc23)n2ncnc2n1`, the selectivity ratio at 72 h in series [1] worked out at 927; in series [5] it was 596. The results for the pIC50 (in the series with Plasmodium falciparum [2]; in the series on Plasmodium falciparum [3]; in series [4]) were 6.57, 6.38 and 3.60, respectively. The “Ratio IC50” value in series [6] is listed as 1.56.
Consider `Cc1cc(NCCCCCCNc2cc(C)nc3ncnn23)n2ncnc2n1`, for which the results for the pIC50 in the series with Plasmodium falciparum [2] and in the series on Plasmodium falciparum [3] were 4.94 and 4.95, respectively. Besides, the “Ratio IC50” value in series [6] is 0.97.
Regarding `Cc1cc(NCCNc2cc(C)nc3ncnn23)n2ncnc2n1`, the pIC50 in the series on Plasmodium falciparum [2] was 4.28; in the series on Plasmodium falciparum [3], 4.27. Further, in series [6], the “Ratio IC50” value is 1.03.
Take `Cc1cc(NCCCCCCNc2ccnc3cc(Cl)ccc23)n2ncnc2n1`: the selectivity ratio at 72 h in series [1] came to 1040; in series [5] it was 1110. Also, the figures for the pIC50 (in the series on Plasmodium falciparum [2]; with Plasmodium falciparum [3]; in series [4]) were 6.52, 6.55 and 3.51, respectively. Also, the “Ratio IC50” value in series [6] came to 0.93.
